We go through 14 compounds from ChEMBL document CHEMBL4390656, “Shooting three inflammatory targets with a single bullet: Novel multi-targeting anti-inflammatory glitazones” (Eur J Med Chem, 2019).

pIC50: −log10 of the molar value. Activity calls are given as the source filed them. The calls are words filed in the database; no cut-off is given here.

Assay [1] is filed under the species Rattus norvegicus. Put plainly: Antidiabetic activity in Wistar rat hemi-diaphragm at 2 mg assessed as increase in insulin-induced glucose uptake by GOD/POD enzymatic method. It counts as functional, tissue-based. In a few lines: (§1)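 Wistar rats (150-250 g), fasted overnight, euthanized under ether; diaphragms removed and halved, each half weighed. Glucose in the working solution measured before and after incubation, and uptake taken as initial minus final content at 2 mg drug; expressed as mg/dl/45 min, mean ± SEM.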

Assay [2] is described as follows: Inhibition of soya bean 15-LOX by colorimetric lipoxygenase inhibitor screening assay kit method. Also on record: species or system Glycine max. In short, it runs like this: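 Soybean 15-LOX activity measured with a colorimetric lipoxygenase inhibitor screening kit per the kit instructions.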
The target of assay [3] is T1, Prostaglandin G/H synthase 1 (Ovis aries, UniProt P05979).
T1 sequence (P05979 whole entry): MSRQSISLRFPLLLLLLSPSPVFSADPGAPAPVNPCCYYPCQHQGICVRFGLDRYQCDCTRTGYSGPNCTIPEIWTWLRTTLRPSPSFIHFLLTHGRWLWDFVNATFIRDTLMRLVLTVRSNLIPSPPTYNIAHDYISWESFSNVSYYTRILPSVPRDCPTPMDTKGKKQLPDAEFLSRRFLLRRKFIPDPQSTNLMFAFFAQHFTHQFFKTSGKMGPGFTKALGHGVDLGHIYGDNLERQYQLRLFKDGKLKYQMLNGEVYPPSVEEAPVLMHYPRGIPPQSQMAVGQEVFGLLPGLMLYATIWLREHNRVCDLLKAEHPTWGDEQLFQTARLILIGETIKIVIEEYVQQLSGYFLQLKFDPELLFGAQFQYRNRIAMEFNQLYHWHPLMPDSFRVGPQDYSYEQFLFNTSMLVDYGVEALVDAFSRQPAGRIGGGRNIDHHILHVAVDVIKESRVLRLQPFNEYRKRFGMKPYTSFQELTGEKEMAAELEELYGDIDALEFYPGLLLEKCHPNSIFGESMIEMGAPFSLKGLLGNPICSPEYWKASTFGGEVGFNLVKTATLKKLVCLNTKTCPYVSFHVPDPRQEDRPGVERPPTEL
As to the kind of experiment: Inhibition of ovine COX1 catalytic activity using arachidonic acid as substrate pre-incubated for 10 mins followed by substrate addition and measured after 2 mins by ELISA method. (An ELISA detects its analyte on a solid surface through an enzyme-linked reagent.)

For assay [4], the species on record is Rattus norvegicus. As to the kind of experiment: Antidiabetic activity in Wistar rat hemi-diaphragm at 2 mg assessed as increase in glucose uptake in absence of insulin by GOD/POD enzymatic method. It is filed as functional, tissue-based. In short, it runs like this:
as §1

Assay [5] deals with T2, Peroxisome proliferator-activated receptor gamma (Homo sapiens) (UniProt P37231).
T2 sequence (whole entry): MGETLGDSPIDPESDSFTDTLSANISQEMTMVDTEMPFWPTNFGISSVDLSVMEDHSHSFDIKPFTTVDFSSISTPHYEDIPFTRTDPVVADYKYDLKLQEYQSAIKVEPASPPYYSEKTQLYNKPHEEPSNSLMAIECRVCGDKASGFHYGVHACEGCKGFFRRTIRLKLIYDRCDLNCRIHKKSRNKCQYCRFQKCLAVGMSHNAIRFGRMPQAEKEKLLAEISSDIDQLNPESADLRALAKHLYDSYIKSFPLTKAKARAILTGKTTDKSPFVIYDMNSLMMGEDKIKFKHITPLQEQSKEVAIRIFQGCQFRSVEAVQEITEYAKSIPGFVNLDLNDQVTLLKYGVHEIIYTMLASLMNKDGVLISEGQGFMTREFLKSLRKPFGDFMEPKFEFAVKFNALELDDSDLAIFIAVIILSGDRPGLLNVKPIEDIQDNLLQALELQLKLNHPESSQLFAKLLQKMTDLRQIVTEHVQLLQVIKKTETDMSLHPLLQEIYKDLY
Put plainly: Transactivation of GAL4 DBD-fused human PPARgamma LBD expressed in HEK293 cells at 10 uM after 24 hrs by luciferase reporter gene assay relative to pioglitazone. It is filed as cell-based. In short, it runs like this: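 HEK293(T) cells transiently co-transfected with a Gal4 DBD–human PPARγ LBD hybrid and a Gal4 UAS-driven Renilla luciferase reporter. […] Luciferase activity normalized to Renilla and expressed as fold induction over vehicle; triplicates, repeated at least three times.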

Assay [6] relates to Rattus norvegicus. As to the kind of experiment: Antiinflammatory activity in rat acute inflammation model assessed as inhibition of formalin-induced paw edema at 5 mg/kg, po measured after 4 hrs relative to celecoxib. It is filed as functional. In a few lines: (§2)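 Adult female albino rats, 150-250 g, acclimatized 1 week. Compounds given orally at 5 mg/kg body weight; percentage edema inhibition measured after 4 h. Celecoxib and diclofenac sodium served as positive controls.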

The test system of assay [7] is Rattus norvegicus. As to the kind of experiment: Antiinflammatory activity in rat acute inflammation model assessed as inhibition of formalin-induced paw edema at 5 mg/kg, po measured after 4 hrs relative to control. It is filed as functional. In short, it runs like this:
as §2

Assay [8] has as its system THP-1. As to the kind of experiment: Inhibition of PMA-induced human THP1 monocytes differentiation in to macrophages assessed as macrophage metabolic activity up to 300 uM preincubated for 6 hrs before PMA stimulation. It is filed as functional, cell-based. In short, it runs like this: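 THP-1 cells grown in RPMI-1640 with 10% FBS and seeded at 2×10^5 cells/ml. Drug concentrations applied for 6 h before differentiation with PMA 25 ng/ml for 24 h; wells washed 3x with PBS. Attached cells quantified by MTS viability readout, with a no-PMA blank, normalized to DMSO-pretreated PMA cells. Viability at each drug concentration checked separately over 30 h.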

Assay [9] has as its system THP-1. Put plainly: Inhibition of PMA-induced human THP1 monocytes differentiation in to macrophages assessed as macrophage metabolic activity preincubated for 6 hrs before PMA stimulation.

One may read the pIC50 as −log10 of the IC50, conventionally taken in molar units. With `O=C1NC(=S)S/C1=C\c1ccc(OCc2cn(CC(=O)c3ccc(Br)cc3)nn2)cc1`, the outcome in the assay listed under Rattus norvegicus [1] and in the assay filed under Rattus norvegicus [4] was Active. The pIC50 in assay [2] is 5.36; in assay [3], 4.83.

Take `COc1ccc(-n2cc(COc3ccc(/C=C4\SC(=O)NC4=O)cc3)nn2)cc1`: the Activity in assay [5] was 25 to 45%.

Broadly, the inhibition in vivo is the change of the read-out against control, counted positive when it falls. Take `O=C(O)Cc1ccccc1Nc1c(Cl)cccc1Cl` [DICLOFENAC SODIUM]: the inhibition in vivo at 5 mg/kg stood at 205% in the assay on Rattus norvegicus [6] and 52.1% in the assay with Rattus norvegicus [7].

Consider `O=C1NC(=O)/C(=C/c2ccc(OCc3cn(CC(=O)c4ccc(Br)cc4)nn3)cc2)S1`, for which the outcome in the assay listed under Rattus norvegicus [1] and in the assay filed under Rattus norvegicus [4] was Active. In addition, the figures for the pIC50 in assay [2] and in assay [3] were 5.30 and 4.87, respectively.

In turn, `C#CCOc1ccc(/C=C2\SC(=S)NC2=O)cc1` displayed an Activity in [5] of 25 to 45%.

In turn, `O=C1NC(=O)/C(=C/c2ccc(OCc3cn(CC(=O)c4ccc(Cl)cc4)nn3)cc2)S1` gave a pIC50 in assay [3] of 4.96.

For `O=C1NC(=O)/C(=C/c2ccc(OCc3cn(-c4ccc(Br)cc4)nn3)cc2)S1`, the Activity in assay [5] fell in the range of 25 to 45%.

`O=C1NC(=O)/C(=C/c2ccc(OCc3cn(Cc4ccc(Br)cc4)nn3)cc2)S1` returned an Activity in assay [5] of 25 to 45%.

Take `Cc1ccc(-c2cc(C(F)(F)F)nn2-c2ccc(S(N)(=O)=O)cc2)cc1` [CELECOXIB]: the inhibition in vivo at 5 mg/kg in the assay with Rattus norvegicus [7] turned out to be 36.8%.

`O=c1c(O)c(-c2ccc(O)c(O)c2)oc2cc(O)cc(O)c12` [QUERCETIN] had a pIC50 in assay [2] of 5.49.

In the case of `CCc1ccc(CCOc2ccc(CC3SC(=O)NC3=O)cc2)nc1` (centres undefined), the outcome in the assay listed under Rattus norvegicus [1] and in the assay listed under Rattus norvegicus [4] was Active. For the same compound, the inhibition entry in the assay with THP-1 [8] is “inactive”.

Regarding `O=C1NC(=S)S/C1=C\c1ccc(OCc2cn(CC(=O)c3ccc(Cl)cc3)nn2)cc1`, the pIC50 in [2] is 5.37; in assay [3], 4.91.

`CC(Cc1ccc(O)c(O)c1)C(C)Cc1ccc(O)c(O)c1` (centres undefined) [NORDIHYDROGUAIARETIC ACID]: the pIC50 in assay [2] is 4.99.

For the compound `O=C(O)Cc1ccccc1Nc1c(Cl)cccc1Cl` [DICLOFENAC], in the assay with THP-1 [9], the pIC50 is 3.84.
